Consider two molecules from publication PMC5079537 (Cancer cell, 2016).

Data set [1] deals with T1, MDM2 RING protein (Homo sapiens, UniProt Q00987). The experiment in a line: Fluorescent titration binding assay. Summed up:
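Binding to GST-MDM2 RING protein measured by fluorescence titration, using the protein's intrinsic fluorescence (excitation 280 nm, emission 335 nm). Protein titrated with increasing test compound concentrations. Relative change in fluorescence intensity traced and normalised to derive binding Kd.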

For data set [2], the target named is T1, MDM2 RING protein. The experiment in a line: ITC binding assay. The following applies: read-out: binding Kd to MDM2 RING protein.
Data set [3] deals with MDM2 and XIAP expression in ALL and NB cells. The experiment in a line: Western blot for MDM2 and XIAP expression in cancer cells. In kind it is cell-based, human. A digest of the protocol: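 MDM2-overexpressing ALL lines (EU-1, EU-3) and NB lines (SH-EP1, NB-1691) were treated with test compounds for 24 hr. Time-course and dose-response runs were done in EU-1. Lysis was in Tris pH 7.6/NaCl/1% NP-40 buffer with phosphatase and protease inhibitors. Lysates were resolved by SDS-PAGE, transferred to nitrocellulose, probed for MDM2 and XIAP, and detected by chemiluminescence.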
(In general: In western blotting, separated proteins are transferred to a membrane and probed.)

In data set [4] the test system is endogenous MDM2 in cancer cells. The experiment in a line: IP-Western blot for ubiquitination of endogenous MDM2. In kind it is cell-based, human. A digest of the protocol: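 EU-1 cells treated with 10 μM test compound or a control compound. Lysed in Tris pH 7.6/NaCl/NP-40 buffer with protease and phosphatase inhibitors, cleared, then immunoprecipitated with anti-MDM2 on protein G/protein A-agarose. Immunoprecipitates run on SDS-PAGE, transferred to nitrocellulose, probed with anti-ubiquitin and detected by chemiluminescence.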

The subject of a further data set is MDM2 in EU-1 cells. The experiment in a line: CHX pulse-chase assay, MDM2 turnover. It counts as cell-based, human. The following applies: 10 μM for 4 hr, control greater than 90 min.
Data set [5] deals with p53 in EU-1 cells. The experiment in a line: CHX pulse-chase assay, p53 turnover. The note with it: control less than 30 min. In kind it is cell-based, human.
Data set [6] concerns p53 in EU-1 cells. The experiment in a line: Western blot for p53 expression. It counts as cell-based, human. The note with it: 1 μM MX3 or 10 μM MX69, 2 to 8 hr after treatment.
Another data set deals with EU-1 cells. The experiment in a line: Annexin-V FITC staining for apoptosis. In kind it is cell-based, human. The following applies: 10 μM. A digest of the protocol: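 EU-1 cells treated with 10 μM test compound were washed in PBS and stained with FITC-annexin V and 7-AAD using a kit per the maker's protocol. Read by fluorescence microscopy (annexin V green, 7-AAD red) and by flow cytometry. For flow quantitation, cells were treated for 24 hr. Mean of three independent experiments, bars ± SD.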

Data set [7] relates to human normal bone marrow mononuclear (NBMM) cells. The experiment in a line: WST cytotoxic assay on normal bone marrow cells. In kind it is cell-based. A digest of the protocol:
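Normal human bone marrow mononuclear cells came from five consenting donors under IRB approval. Cells in 96-well plates got a range of test compound concentrations for 20 hr, then WST (25 μg/well) for another 4 hr. OD read at 450 nm against 620 nm reference. Mean ± SD of three independent experiments.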

Data set [8] deals with NBMM cells (normal human hematopoiesis). The experiment in a line: Clonogenic analyses for CFU-GM and BFU-E. It counts as cell-based. The following applies: colonies after 14 days.
Data set [9] relates to Hsd:ICR (CD-1) normal mice. The experiment in a line: Maximum tolerated dose. It counts as in vivo. The note with it: doses between 25 and 200 mg/kg i.p., 3 days/week x 2 courses.
For data set [10], the system named is EU-1 leukemia cells in SCID mice. The experiment in a line: EU-1 leukemia xenograft in SCID mice. It counts as in vivo.
Data set [11] has as its system 12 cancer cell lines (6 ALL and 6 NB). In kind it is cell-based. The note with it: 24 hr.
Data set [12] relates to XIAP IRES. The experiment in a line: Dicistronic reporter assay. It counts as cell-based. The note with it: dicistronic plasmid pRL-xi-FL. A general note: A reporter such as luciferase makes a cellular process visible.
A further data set deals with MYCN IRES. The experiment in a line: Dicistronic reporter assay, control IRES. It counts as cell-based.
The test system of data set [13] is caspases 3, 7 and 9, PARP. The experiment in a line: Western blot and ELISA for caspase activation and PARP cleavage. In kind it is cell-based, human. The following applies: ALL and NB cells. A digest of the protocol:
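Western blot of caspase-3 activation and PARP cleavage in cancer cells treated with test compounds at 1 or 10 μM, or a control compound at 10 μM, over a time course. Cells were lysed in 50 mM Tris pH 7.6, 150 mM NaCl, 1% NP-40 with phosphatase and protease inhibitors. Lysates were run on SDS-PAGE, transferred to nitrocellulose, probed with specific antibodies and detected by chemiluminescence.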

Data set [14] deals with Hsd:ICR (CD-1) normal mice. The note with it: 100 mg/kg.
Data set [15] has as its target XIAP IRES. The experiment in a line: Fluorescent titration binding assay. The following applies: read-out: binding Kd to XIAP IRES. Summed up:
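Fluorescence-labelled XIAP IRES RNA (excitation 485 nm, emission 530 nm) titrated with increasing test compound concentrations. Relative change in fluorescence intensity traced and normalised to derive binding Kd.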

T1 sequence (Q00987 438-479 limits assumed): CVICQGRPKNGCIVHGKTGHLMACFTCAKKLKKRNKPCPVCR

Take `Cc1ccc(NS(=O)(=O)c2ccc3c(c2)C2C=CCC2C(c2ccc(C(=O)O)cc2)N3)cc1C` (stereo not drawn) [MX69]: the dissociation constant (Kd) on MDM2 RING protein [1] (read-out: binding Kd to MDM2 RING protein) amounted to 2340 nM. In addition, the Kd at MDM2 RING protein [2] came to 2750 nM. Besides, in data set [3], the “inhibition of MDM2 and XIAP protein expression” value is “inhibited expression of both MDM2 and XIAP”. Also, the “ubiquitination of endogenous MDM2” value in data set [4] was “induced ubiquitination”. In the data set with MDM2 in EU-1 cells, this molecule showed an MDM2 half-life of under 30 min. In addition, the p53 half-life result in the data set with p53 in EU-1 cells [5] is given as “remarkably increased”. In the data set with p53 in EU-1 cells [6], the p53 protein levels entry is recorded as “significantly increased”. Also, the Annexin-V positive cells result in the data set on EU-1 cells was “over 90%”. Moreover, the “cell survival of NBMM” value in [7] (2–8 μM for 24 hr) is given as “over 90%”. Also, in data set [8] (10 μM), the “inhibitory effect on BFU-E” value is given as “little inhibitory effect” and the “inhibitory effect on CFU-GM” value is recorded as “little inhibitory effect”. The “tolerability, deaths by day 30” value in data set [9] is on record as “well tolerated, with no deaths”. Also, the “mice that died within 98–143 days after inoculation” value in data set [10] (50 mg/kg i.p.) was “Forty”. The “mice that died within 98–143 days after inoculation” value in data set [10] (75 mg/kg i.p.) was 20%. Besides, in data set [10] (up to 40-days post-treatment), the “adverse effects (body weight, fur pattern)” value was “no adverse effects”. For the same molecule, in [11], the cytotoxic effect entry is “significant cytotoxic effect”. Further, the “XIAP IRES-mediated translation of firefly luciferase” value with XIAP IRES [12] is “inhibited”. The “activity on the MYCN IRES” value in the data set on MYCN IRES is “no activity”. The “activation of caspases 3, 7 and 9 and cleavage of PARP” value in data set [13] is “activation of these caspases and cleavage of PARP were detected”. In addition, in data set [14], the ALT entry is listed as “no significant increases”, the AST result is “no significant increases”, the BUN entry is “no significant increases” and the PLT entry is listed as “no significant decreases”. Further, in [14], the WBC result is “no significant decreases”; the “histopathology of heart, liver and kidney” value was “no evidence of toxicity”.

As to `O=C1c2c(O)ccc(O)c2C(=O)c2c(NCCNCCO)ccc(NCCNCCO)c21` [MX3, mitoxantrone, reference compound], the “binding to MDM2 RING protein” value on MDM2 RING protein [1] was “neither of these leads bound”. The Kd on XIAP IRES [15] was found to be 5260 nM. Further, the “inhibition of MDM2 and XIAP protein expression” value in data set [3] is “inhibited expression of both MDM2 and XIAP”. Besides, the “ubiquitination of endogenous MDM2” value in data set [4] was “induced ubiquitination”. Further, the “cell survival of NBMM” value in data set [7] (2 μM, 24 hr) is listed as “about 50%”. The “inhibitory effect on BFU-E” value in data set [8] (1 μM) is listed as “severe inhibitory effects”. For the same molecule, the cytotoxic effect entry in [11] is on record as “most potent cytotoxic effect”. Also, in data set [13], the “activation of caspases 3, 7 and 9 and cleavage of PARP” value is “activation of these caspases and cleavage of PARP were detected”.

For orientation: Kd means the constant that tells how readily two partners part at equilibrium.
